ChEMBL document CHEMBL1125014, “Synthesis and structure-activity relationships of new 9-N-alkyl derivatives of 9(S)-erythromycylamine” (1990)
Converted amounts (≈) assume the structure as drawn.

How the values were obtained:
[1] = tested on: Haemophilus influenzae; assay: MIC value was measured against haemophilus influenzae CL; format: functional
[2] = tested on: Mus musculus; assay: ED50 value was measured against staphylococcus aureus after po administration in mice in vivo, in experiment 3); format: functional
Method in brief: (§1)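 Infected mice were dosed orally or subcutaneously at 1 and 5 h postinfection, 0.25 mL of antibiotic solution in 10% aqueous ethanol per dose. Tartaric acid was added where needed for solubility. Several dose concentrations were tested to give the ED50.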

[3] = tested on: Staphylococcus aureus; assay: Effective dose against mice infected with Staphylococcus aureus after peroral administration (in vivo); format: functional; details: in Mus musculus, po
[4] = tested on: Streptococcus pneumoniae; assay: Effective dose against mice infected with streptococcus pneumoniae after peroral administration (in vivo); format: functional; details: in Mus musculus, po
[5] = tested on: Streptococcus pyogenes; assay: Effective dose against mice infected with streptococcus pyogenes after peroral administration (in vivo); format: functional; details: in Mus musculus, po
[6] = tested on: Mus musculus; assay: ED50 value was measured against staphylococcus aureus after sc administration in mice in vivo, in experiment 3); format: functional; method in brief: as §1
[7] = tested on: Mus musculus; assay: ED50 value was measured against streptococcus pneumoniae after po administration in mice in vivo, in experiment 3); format: functional; method in brief: as §1
[8] = tested on: Mus musculus; assay: ED50 value was measured against streptococcus pneumoniae after sc administration in mice in vivo, in experiment 3); format: functional; method in brief: as §1
[9] = tested on: Mus musculus; assay: ED50 value was measured against streptococcus pyogenes after po administration in mice (in vivo, in experiment 3); format: functional; method in brief: as §1
[10] = tested on: Mus musculus; assay: ED50 value was measured against streptococcus pyogenes after sc administration in mice in vivo, in experiment 3); format: functional; method in brief: as §1
[11] = tested on: Streptococcus pneumoniae; assay: MIC value was measured against streptococcus pneumoniae park1; format: functional
Method in brief: (§2)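 Susceptibility determined by standard agar-dilution method against a panel of bacterial strains.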

[12] = tested on: Staphylococcus aureus; assay: MIC value measured against staphylococcus aureus X1; format: functional
[13] = tested on: Enterococcus faecalis; assay: MIC value was measured against streptococcus faecalis X66; format: functional; method in brief: as §2
[14] = tested on: Streptococcus pyogenes; assay: MIC value measured against streptococcus pyogenes C203; format: functional
[15] = tested on: Staphylococcus epidermidis; assay: microbe, parasite or virus in culture; format: functional
[16] = tested on: Staphylococcus epidermidis; assay: MIC value was measured against staphylococcus epidermidis 222; format: functional; method in brief: as §2
[17] = tested on: Haemophilus influenzae; assay: MIC value was measured against haemophilus influenzae.; format: functional; method in brief: as §2
[18] = tested on: Streptococcus pneumoniae; assay: MIC value measured against streptococcus pneumoniae Park1; format: functional
[19] = tested on: Staphylococcus epidermidis; assay: MIC value was measured against staphylococcus epidermidis.; format: functional; method in brief: as §2
[20] = tested on: Streptococcus pneumoniae; assay: MIC value was measured against streptococcus pneumoniae park1
[21] = tested on: Mus musculus; assay: ED50 value was measured against staphylococcus aureus after sc administration in mice (in vivo, in experiment 1); format: functional; method in brief: as §1
[22] = tested on: Mus musculus; assay: ED50 value was measured against staphylococcus aureus infection in mice (in vivo, in experiment 1); format: functional; method in brief: as §1
[23] = tested on: Mus musculus; assay: ED50 value was measured against streptococcus pneumoniae after po administration in mice (in vivo, in experiment 1); format: functional; method in brief: as §1
[24] = tested on: Mus musculus; assay: ED50 value was measured against streptococcus pneumoniae after sc administration in mice (in vivo, in experiment 1); format: functional; method in brief: as §1
[25] = tested on: Mus musculus; assay: ED50 value was measured against streptococcus pyogenes after po administration in mice (in vivo, in experiment 1); format: functional; method in brief: as §1
[26] = tested on: Mus musculus; assay: ED50 value was measured against streptococcus pyogenes after sc administration in mice (in vivo, in experiment 1); format: functional; method in brief: as §1
[27] = tested on: Mus musculus; assay: ED50 value was measured against staphylococcus aureus after po administration in mice (in vivo, in experiment 3); format: functional; method in brief: as §1
[28] = tested on: Mus musculus; assay: ED50 value was measured against staphylococcus aureus after sc administration in mice (in vivo, in experiment 3); format: functional; method in brief: as §1
[29] = tested on: Mus musculus; assay: ED50 value was measured against streptococcus pneumoniae after po administration in mice (in vivo, in experiment 3); format: functional; method in brief: as §1
[30] = tested on: Mus musculus; assay: ED50 value was measured against streptococcus pneumoniae after sc administration in mice (in vivo, in experiment 3); format: functional; method in brief: as §1
[31] = tested on: Mus musculus; assay: ED50 value was measured against streptococcus pyogenes after sc administration in mice (in vivo, in experiment 3); format: functional; method in brief: as §1
[32] = tested on: Mus musculus; assay: ED50 value was measured against staphylococcus aureus after po administration in mice (in vivo, in experiment 2); format: functional; method in brief: as §1
[33] = tested on: Mus musculus; assay: ED50 value was measured against staphylococcus aureus after sc administration in mice (in vivo, in experiment 2); format: functional; method in brief: as §1
[34] = tested on: Mus musculus; assay: ED50 value was measured against streptococcus pneumoniae after po administration in mice (in vivo, in experiment 2); format: functional; method in brief: as §1
[35] = tested on: Mus musculus; assay: ED50 value was measured against streptococcus pneumoniae after sc administration in mice (in vivo, in experiment 2); format: functional; method in brief: as §1
[36] = tested on: Mus musculus; assay: ED50 value was measured against streptococcus pyogenes after po administration in mice (in vivo, in experiment 2); format: functional; method in brief: as §1
[37] = tested on: Mus musculus; assay: ED50 value was measured against streptococcus pyogenes after sc administration in mice (in vivo, in experiment 2); format: functional; method in brief: as §1

| Compound | MIC [1] | MIC [11] | MIC [12] | MIC [13] | MIC [14] | MIC [15] | MIC [17] | MIC [18] | ED50 [3] | ED50 [4] | ED50 [5] | further results |
| --- | --- | --- | --- | --- | --- | --- | --- | --- | --- | --- | --- | --- |
| CC[C@H]1OC(=O)[C@H](C)[C@@H](OC2CC(C)(OC)C(O)C(C)O2)[C@H](C)[C@@H](OC2OC(C)CC(N(C)C)C2O)[C@](C)(O)C[C@@H](C)[C@H](NCC2CC=CCC2)[C@H](C)[C@@H](O)[C@]1(C)O (some centres undefined) | 4 µg/mL (≈ 4.82 µM) | – | 1 µg/mL (≈ 1.21 µM) | 0.25 µg/mL (≈ 0.302 µM) | 0.06 µg/mL (≈ 0.0724 µM) | 0.25 µg/mL (≈ 0.302 µM) | – | – | 20 mg/kg | 9 mg/kg | 15 mg/kg | MIC [20]: 0.008 µg/mL (≈ 0.00965 µM) |
| CC[C@H]1OC(=O)[C@H](C)[C@@H](OC2CC(C)(OC)C(O)C(C)O2)[C@H](C)[C@@H](OC2OC(C)CC(N(C)C)C2O)[C@](C)(O)C[C@@H](C)[C@H](NCCOCCOC)[C@H](C)[C@@H](O)[C@]1(C)O (some centres undefined) | 2 µg/mL (≈ 2.39 µM) | – | 1 µg/mL (≈ 1.19 µM) | – | 0.12 µg/mL (≈ 0.143 µM) | 1 µg/mL (≈ 1.19 µM) | 2 µg/mL (≈ 2.39 µM) | 0.015 µg/mL (≈ 0.0179 µM) | 22 mg/kg | 23 mg/kg | 27 mg/kg | ED50 [21]: 3.8 mg/kg; ED50 [22]: 78 mg/kg; ED50 [23]: 43 mg/kg; ED50 [24]: 1.4 mg/kg; ED50 [25]: 37 mg/kg; ED50 [26]: 5.3 mg/kg |
| CCC1N[C@@H]2[C@H](C)[C@@H](O1)[C@](C)(O)[C@@H](CC)OC(=O)[C@H](C)[C@@H](OC1CC(C)(OC)C(O)C(C)O1)[C@H](C)[C@@H](OC1OC(C)CC(N(C)C)C1O)[C@](C)(O)C[C@H]2C (some centres undefined) | 8 µg/mL (≈ 10.3 µM) | 0.12 µg/mL (≈ 0.155 µM) | 0.5 µg/mL (≈ 0.645 µM) | 0.5 µg/mL (≈ 0.645 µM) | 0.12 µg/mL (≈ 0.155 µM) | 0.5 µg/mL (≈ 0.645 µM) | – | – | 34 mg/kg | 30 mg/kg | 35 mg/kg | ED50 [27]: 20 mg/kg; ED50 [28]: 0.8 mg/kg; ED50 [29]: 17 mg/kg; ED50 [30]: < 0.6 mg/kg; ED50 [9]: 19 mg/kg; ED50 [31]: < 0.6 mg/kg |

Second part, led by results:

| MIC [1] | MIC [11] | MIC [12] | MIC [13] | MIC [14] | MIC [15] | MIC [17] | MIC [18] | Compound | ED50 [3] | ED50 [4] | ED50 [5] | further results |
| --- | --- | --- | --- | --- | --- | --- | --- | --- | --- | --- | --- | --- |
| 2 µg/mL (≈ 2.39 µM) | 0.06 µg/mL (≈ 0.0718 µM) | 0.5 µg/mL (≈ 0.599 µM) | 0.25 µg/mL (≈ 0.299 µM) | 0.12 µg/mL (≈ 0.144 µM) | 0.5 µg/mL (≈ 0.599 µM) | – | – | CC[C@H]1OC(=O)[C@H](C)[C@@H](OC2CC(C)(OC)C(O)C(C)O2)[C@H](C)[C@@H](OC2OC(C)CC(N(C)C)C2O)[C@](C)(O)C[C@@H](C)[C@@H]2NC(COCCOC)O[C@H]([C@H]2C)[C@]1(C)O (some centres undefined) | > 50 mg/kg | 32 mg/kg | 43 mg/kg | ED50 [2]: 27 mg/kg; ED50 [6]: 1 mg/kg; ED50 [7]: 23 mg/kg; ED50 [8]: < 0.6 mg/kg; ED50 [9]: 34 mg/kg; ED50 [10]: 0.6 mg/kg |
| 1 µg/mL (≈ 1.25 µM) | 0.015 µg/mL (≈ 0.0187 µM) | 1 µg/mL (≈ 1.25 µM) | 0.25 µg/mL (≈ 0.311 µM) | 0.06 µg/mL (≈ 0.0747 µM) | – | – | – | CCCN1C(C)O[C@@H]2[C@@H](C)[C@@H]1[C@H](C)C[C@@](C)(O)[C@H](OC1OC(C)CC(N(C)C)C1O)[C@@H](C)[C@H](OC1CC(C)(OC)C(O)C(C)O1)[C@@H](C)C(=O)O[C@H](CC)[C@@]2(C)O (some centres undefined) | – | – | – | MIC [16]: 0.25 µg/mL (≈ 0.311 µM) |
| 2 µg/mL (≈ 2.44 µM) | – | 0.5 µg/mL (≈ 0.61 µM) | – | 0.015 µg/mL (≈ 0.0183 µM) | – | 2 µg/mL (≈ 2.44 µM) | 0.015 µg/mL (≈ 0.0183 µM) | CCC(CC)CN[C@@H]1[C@H](C)[C@@H](O)[C@](C)(O)[C@@H](CC)OC(=O)[C@H](C)[C@@H](OC2CC(C)(OC)C(O)C(C)O2)[C@H](C)[C@@H](OC2OC(C)CC(N(C)C)C2O)[C@](C)(O)C[C@H]1C (some centres undefined) | 22 mg/kg | 17 mg/kg | 10 mg/kg | MIC [19]: 0.5 µg/mL (≈ 0.61 µM) |
| 0.5 µg/mL (≈ 0.62 µM) | – | 0.5 µg/mL (≈ 0.62 µM) | – | 0.06 µg/mL (≈ 0.0743 µM) | 0.5 µg/mL (≈ 0.62 µM) | 0.5 µg/mL (≈ 0.62 µM) | 0.03 µg/mL (≈ 0.0372 µM) | CC[C@H]1OC(=O)[C@H](C)[C@@H](OC2CC(C)(OC)C(O)C(C)O2)[C@H](C)[C@@H](OC2OC(C)CC(N(C)C)C2O)[C@](C)(O)C[C@@H](C)[C@H](NCCCOC)[C@H](C)[C@@H](O)[C@]1(C)O (some centres undefined) | 16 mg/kg | 16 mg/kg | 14 mg/kg | ED50 [32]: 36 mg/kg; ED50 [33]: 3.7 mg/kg; ED50 [34]: 17 mg/kg; ED50 [35]: 8.3 mg/kg; ED50 [36]: 19 mg/kg; ED50 [37]: 2.1 mg/kg |
